Read-outs that look alike come from different tables or passages of the source.
How the values were obtained:
[1] = test system: α-Glucosidase from Saccharomyces cerevisiae; assay: α-Glucosidase inhibitory assay; type: biochemical; conditions: for IC50: read-out: α-glucosidase inhibition (IC50)
3T3-L1 cells [2] = assay: Glucose consumption assay in 3T3-L1 cells; type: cell-based; conditions: Mus musculus
Cytotoxicity analysis = type: cell-based; conditions: mouse, 3T3-L1 cells
Procedure, shortened: (§1)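 3T3-L1 cells grown in high-glucose DMEM with 10% FBS and 2 mM glutamine at 37 °C, 5% CO2. Seeded at 1 × 10^4 cells per well with 30 nM insulin in detection medium for 24–48 h. Test compound at 0.01–1000 μg/mL for 72 h. Then MTT (0.5 mg/mL in phosphate buffer) for 4 h, DMSO solubilisation, A570. % viability reported as mean of triplicates ± SD.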

3T3-L1 cells [3] = assay: Cytotoxicity analysis; type: cell-based; conditions: for % cell viability: MTT assay, 72 h
Procedure, shortened: as §1

[4] = 3T3-L1, read-out: glucose consumption (IC50, μM)

Row | Compound | IC50 [1] [µM] | IC50 (3T3-L1 cells [2]; [4]) [µM] | viability at 72 h (Cytotoxicity analysis) [%] | other results
1 | C[C@H]1O[C@H](O[C@H]2[C@H](O)[C@@H](O)[C@@H](O[C@H]3[C@H](O)[C@@H](O)C(O)O[C@@H]3CO)O[C@@H]2CO)[C@H](O)[C@@H](O)[C@@H]1N[C@H]1C=C(CO)[C@@H](O)[C@H](O)[C@H]1O (stereo partly drawn) [Acarbose, reference compound] | – | – | – | % inhibition at 200 μg/mL (α-glucosidase) ([1]; final concentration of 200 μg/mL): 98.9%
2 | C[C@H]1C(=O)CC[C@@H]2[C@]1(C)CC[C@H]1[C@@]2(C)CC[C@@]2(C)[C@@H]3CC(C)(C)CC[C@]3(C)CC[C@]12C [Compound 9, friedelin] | > 100 | 18.5 | 101 | –
3 | COc1ccc2oc3cccc(O)c3c(=O)c2c1 [Compound 4, 1-hydroxyl-7 methoxyxanthone] | > 100 | 23.2 | 102 | –
4 | CN(C)C(=N)N=C(N)N [Metformin, reference compound] | – | 45.4 | 99.7 | IC50 (3T3-L1 cells [2]; 3T3-L1, read-out: glucose consumption (IC50, μg/mL)): 6.3 µg/mL
5 | CC(C)=CCC/C(C)=C/Cc1c(O)cc2oc3c(O)cccc3c(=O)c2c1O [Compound 5, mangostinone] | > 100 | 16 | 93.1 | –
6 | cowanol [Compound 7] | 18 | – | – | % cell viability (3T3-L1 cells [3]): 100.9%

Second part, led by results:

Row | IC50 [1] [µM] | Compound | IC50 (3T3-L1 cells [2]; [4]) [µM] | viability at 72 h (Cytotoxicity analysis) [%] | other results
7 | 13.1 | guttiferone I [Compound 2] | – | – | toxicity to cells (in words) (3T3-L1 cells [3]): without causing toxicity to cells; % cell viability (3T3-L1 cells [3]): 98.7%; toxicity to cells (in words) (3T3-L1 cells [3]; listed as Guttiferone I): without causing toxic effects
8 | > 100 | O=c1c2cc(O)ccc2oc2cccc(O)c12 [Compound 3, 1,7-dihydroxyxanthone] | – | 105 | –
